Assay results: ChEMBL document CHEMBL1152672, “Side chain azasteroids and thiasteroids as sterol methyltransferase inhibitors in ergosterol biosynthesis” (2009)
Values after ≈ are worked out from the molar mass of the structure shown.

What was measured:
[1] = target: T1, Sterol 24-C-methyltransferase (Yarrowia lipolytica) (UniProt Q6C2D9); experiment: Inhibition of Yarrowia lipolytica 24-SMT assessed as 5-dehydroepisterol-3-trimethylsilyl derivative at 2 ug/mL after 48 hrs by GC-MS analysis relative to untreated control; parameters: scale not given: the % may be the effect or the level left
T1 sequence (whole entry): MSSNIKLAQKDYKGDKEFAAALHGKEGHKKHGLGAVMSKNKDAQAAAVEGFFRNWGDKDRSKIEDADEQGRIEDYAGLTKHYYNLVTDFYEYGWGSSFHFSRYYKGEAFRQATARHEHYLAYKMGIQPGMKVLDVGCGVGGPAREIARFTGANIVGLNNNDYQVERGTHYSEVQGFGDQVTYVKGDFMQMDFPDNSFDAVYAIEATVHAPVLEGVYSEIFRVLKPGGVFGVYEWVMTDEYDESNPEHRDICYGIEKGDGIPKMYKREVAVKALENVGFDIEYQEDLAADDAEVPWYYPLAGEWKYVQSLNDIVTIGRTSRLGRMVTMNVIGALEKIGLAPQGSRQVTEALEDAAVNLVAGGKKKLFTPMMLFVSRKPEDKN
Procedure, shortened: (§1)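 Whole-cell sterol profiling. Y. lipolytica at 50,000 CFU/mL was exposed to compounds added from ethanol for 48 ± 2 h at 28 °C, and the MIC/2 and/or MIC/4 wells were used. Cells were pelleted and PBS-washed, then saponified in 1 M NaOH at 70 °C for 1 h. Sterols were extracted into TBME with a cholesterol internal standard and silylated to TMS ethers. GC-MS full scan, with each sterol given as % of total integrated quantifier-ion area.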

[2] = target: T1, Sterol 24-C-methyltransferase (Yarrowia lipolytica); experiment: Inhibition of Yarrowia lipolytica 24-SMT assessed as 5-dehydroepisterol-3-trimethylsilyl derivative at 1 ug/mL after 48 hrs by GC-MS analysis relative to untreated control; parameters: scale not given: the % may be the effect or the level left; procedure, shortened: as §1
[3] = target: T1, Sterol 24-C-methyltransferase (Yarrowia lipolytica); experiment: Inhibition of Yarrowia lipolytica 24-SMT assessed as cholesta-7,24-dien-3-trimethylsilyl derivative at 2 ug/mL after 48 hrs by GC-MS analysis relative to untreated control; parameters: scale not given: the % may be the effect or the level left; procedure, shortened: as §1
[4] = target: T1, Sterol 24-C-methyltransferase (Yarrowia lipolytica); experiment: Inhibition of Yarrowia lipolytica 24-SMT assessed as dehydroergosterol-3-trimethylsilyl derivative at 1 ug/mL after 48 hrs by GC-MS analysis relative to untreated control; parameters: scale not given: the % may be the effect or the level left; procedure, shortened: as §1
[5] = target: T1, Sterol 24-C-methyltransferase (Yarrowia lipolytica); experiment: Inhibition of Yarrowia lipolytica 24-SMT assessed as dehydroergosterol-3-trimethylsilyl derivative at 2 ug/mL after 48 hrs by GC-MS analysis relative to untreated control; parameters: scale not given: the % may be the effect or the level left; procedure, shortened: as §1
Yarrowia lipolytica = experiment: Antimicrobial activity against Yarrowia lipolytica after 48 hrs; format: functional
Procedure, shortened: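 Broth dilution MIC per DIN 58940-84. Log-phase Y. lipolytica in yeast extract/peptone/glucose medium, counted against a 0.5 McFarland standard (A570) and seeded at 50,000 CFU/mL in 2 mL wells. Compounds added from ethanol; final concentrations 2 to 0.06125 µg/mL unless otherwise stated. Plates incubated 48 ± 2 h at 28 °C. MIC is the lowest concentration with no visible growth.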

[6] = target: T1, Sterol 24-C-methyltransferase (Yarrowia lipolytica); experiment: Inhibition of Yarrowia lipolytica 24-SMT assessed as zymosterol-3-trimethylsilyl derivative level at 2 ug/mL after 48 hrs by GC-MS analysis relative to untreated control; parameters: scale not given: the % may be the effect or the level left; procedure, shortened: as §1
[7] = target: T1, Sterol 24-C-methyltransferase (Yarrowia lipolytica); experiment: Inhibition of Yarrowia lipolytica 24-sterol C-methyltransferase assessed as ergosterol-3-trimethylsilyl derivative level at 2 ug/mL after 48 hrs by GC-MS analysis relative to untreated control; parameters: scale not given: the % may be the effect or the level left; procedure, shortened: as §1
[8] = target: T1, Sterol 24-C-methyltransferase (Yarrowia lipolytica); experiment: Inhibition of Yarrowia lipolytica 24-sterol C-methyltransferase assessed as ergosterol-3-trimethylsilyl derivative level at 1 ug/mL after 48 hrs by GC-MS analysis relative to untreated control; parameters: scale not given: the % may be the effect or the level left; procedure, shortened: as §1
[9] = target: T1, Sterol 24-C-methyltransferase (Yarrowia lipolytica); experiment: Inhibition of Yarrowia lipolytica 24-sterol C-methyltransferase assessed as cholesta-5,7,24-trien-3-trimethylsilyl derivative at 1 ug/mL after 48 hrs by GC-MS analysis relative to untreated control; parameters: scale not given: the % may be the effect or the level left; procedure, shortened: as §1
[10] = target: T1, Sterol 24-C-methyltransferase (Yarrowia lipolytica); experiment: Inhibition of Yarrowia lipolytica 24-SMT assessed as cholesta-5,7,24-trien-3-trimethylsilyl derivative at 2 ug/mL after 48 hrs by GC-MS analysis relative to untreated control; parameters: scale not given: the % may be the effect or the level left; procedure, shortened: as §1
[11] = target: T1, Sterol 24-C-methyltransferase (Yarrowia lipolytica); experiment: Inhibition of Yarrowia lipolytica 24-SMT assessed as cholesta-7,24-dien-3-trimethylsilyl derivative at 1 ug/mL after 48 hrs by GC-MS analysis relative to untreated control; parameters: scale not given: the % may be the effect or the level left; procedure, shortened: as §1
[12] = target: T1, Sterol 24-C-methyltransferase (Yarrowia lipolytica); experiment: Inhibition of Yarrowia lipolytica 24-SMT assessed as dehydroergosterol-3-trimethylsilyl derivative at 0.2 ug/mL after 48 hrs by GC-MS analysis relative to untreated control; parameters: scale not given: the % may be the effect or the level left; procedure, shortened: as §1
[13] = target: T1, Sterol 24-C-methyltransferase (Yarrowia lipolytica); experiment: Inhibition of Yarrowia lipolytica 24-SMT assessed as 14-alpha-methylergosta-8,24(28)-dien-3beta,6alpha-di-trimethylsilyl derivative at 0.2 ug/mL after 48 hrs by GC-MS analysis relative to untreated control; parameters: scale not given: the % may be the effect or the level left
Procedure, shortened: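 Y. lipolytica whole cells, inoculated at 50,000 CFU/mL in yeast extract/peptone/glucose medium, exposed to compound (ethanol solution, 10 µL per 2 mL well), 48 ± 2 h, 28 °C. Wells at MIC/2 and/or MIC/4 pelleted, saponified in 1 M NaOH at 70 °C for 1 h, extracted with TBME and silylated. GC–MS with cholesterol internal standard. Each sterol given as percent of total integrated area; ethanol-only wells as control.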

[14] = target: T1, Sterol 24-C-methyltransferase (Yarrowia lipolytica); experiment: Inhibition of Yarrowia lipolytica 24-SMT assessed as lanosterol-3-trimethylsilyl derivative at 0.2 ug/mL after 48 hrs by GC-MS analysis relative to untreated control; parameters: scale not given: the % may be the effect or the level left; procedure, shortened: as §1
[15] = target: T1, Sterol 24-C-methyltransferase (Yarrowia lipolytica); experiment: Inhibition of Yarrowia lipolytica 24-SMT assessed as ergosterol-3-trimethylsilyl derivative level at 0.2 ug/mL after 48 hrs by GC-MS analysis relative to untreated control; parameters: scale not given: the % may be the effect or the level left; procedure, shortened: as §1

| Structure (SMILES) | Activity [1] [%] | Activity [2] [%] | Activity [3] [%] | Activity [4] [%] | Activity [5] [%] | MIC (Yarrowia lipolytica) [µg/mL] | Activity [6] [%] | Activity [7] [%] | Activity [8] [%] | Activity [9] [%] | Activity [10] [%] | Activity [11] [%] | Activity [12] [%] | Activity [13] [%] | Activity [14] [%] | Activity [15] [%] |
| --- | --- | --- | --- | --- | --- | --- | --- | --- | --- | --- | --- | --- | --- | --- | --- | --- |
| C[C@H](CNCCN1CCCC1)[C@H]1CC[C@H]2C3=CC[C@H]4C[C@@H](O)CC[C@]4(C)[C@H]3CC[C@]12C | 3.6 | 4.8 | 6 | 65.4 | 40.1 | > 2 | 0.4 | 3.3 | 1.7 | 24.3 | 46.6 | 3.6 | – | – | – | – |
| CC(=O)N1CCN(c2ccc(OCC3COC(Cn4ccnc4)(c4ccc(Cl)cc4Cl)O3)cc2)CC1 (configuration not stated) [KETOCONAZOLE] | – | – | – | – | – | 0.5 (≈ 0.941 µM) | – | – | – | – | – | – | 59.1 | 2.4 | 28.9 | 9.6 |
